# Screening results: PubChem BioAssay, Johns Hopkins Ion Channel Center
# Compounds with a hit are over-represented: about 3.7% of the library has one in this group of screens.
# Kir21 inh: inhibitors of mouse Kir2.1 inward-rectifier potassium channel; Inward rectifier potassium channel 2 (Mus musculus), P35561; HEK293-Kir2.1, FluxOR thallium flux fluorescence; active compounds read low; B-score at 10 µM; actives 0.85% (n = 310,000); AID 1672, 2009;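 active means fluorescence ratio B-score at or below minus 3 SD of library scores, with starting-brightness B-score within 2 SD, cut at about -4.2 in these data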;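 further: channel flux triggered by added potassium and thallium sulfate stimulus; B-score of peak minus minimum fluorescence over baseline after thallium stimulus; more negative B-score means stronger Kir2.1 block with less thallium influx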
# KCNQ1 act: potentiators or activators of KCNQ1 channel, primary screen, cell-based, thallium flux, high-throughput; Potassium voltage-gated channel subfamily KQT member 1 (Homo sapiens), P51787; CHO-K1 KCNQ1, thallium flux FluxOR fluorescence; active compounds read high; B-score at 10 µM; actives 0.35% (n = 310,000); AID 2648, 2010;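 active means fluorescence ratio B-score, a plate-corrected score, at least three library SD, with initial intensity B-score within 5 SD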
#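 System: Stable KCNQ1 CHO-K1 line | Incubation: 90 min dye loading and 20 min compound exposure, both at room temperature | Measure: Ratio B score | Medium: Assay buffer for compound exposure, DMSO matched across wells | Compound dosing: Single-concentration screen | Probe or stimulus: K+/Tl+ depolarizing stimulus | Measured by: Kinetic FluxOR fluorescence, 10 s baseline plus 110 s post-stimulus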
# KCNK9 block: KCNK9 potassium channel inhibitors, primary screen, HEK293 cells, thallium flux; Potassium channel subfamily K member 9 (Homo sapiens), Q9NPC2; actives 1.2% (n = 310,000); FluxOR thallium flux fluorescence; active compounds read low; B-score at 10 µM;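 active means ratio B-score over 3 SD below the library mean, with starting fluorescence within 5 SD of its mean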;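 further: negative B-score means less thallium flux so channel inhibition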
# Target sequence (Q9NPC2 whole entry, looked up): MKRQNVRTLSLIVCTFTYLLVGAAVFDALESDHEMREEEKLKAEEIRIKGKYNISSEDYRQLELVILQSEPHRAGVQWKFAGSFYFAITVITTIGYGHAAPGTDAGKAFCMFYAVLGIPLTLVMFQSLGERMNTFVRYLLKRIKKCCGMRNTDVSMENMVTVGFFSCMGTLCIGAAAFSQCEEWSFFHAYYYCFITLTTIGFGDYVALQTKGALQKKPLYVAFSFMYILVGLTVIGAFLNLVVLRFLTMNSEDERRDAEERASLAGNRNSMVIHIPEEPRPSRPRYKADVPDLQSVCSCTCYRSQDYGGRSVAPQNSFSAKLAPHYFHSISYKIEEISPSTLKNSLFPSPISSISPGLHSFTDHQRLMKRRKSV
# hERG protect: hERG rescue from dofetilide block, primary screen, cell-based, CHO-hERG, FluxOR thallium flux, dofetilide IC70 | Voltage-gated inwardly rectifying potassium channel KCNH2 (Homo sapiens), Q12809 | dofetilide IC70 present | activation (rescue from dofetilide block), less the hit threshold, % at 10 µM | actives 0.51% (n = 310,000) | AID 1511, 2009;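 active means activation above the mean of controls blocked by dofetilide plus 5 SD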;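 further: thallium influx through hERG after potassium depolarization seen as dye fluorescence rise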
# KCNQ1 block: inhibitors of human KCNQ1 channel, primary screen, cell-based, thallium flux, high-throughput; actives 1.3% (n = 310,000); CHO-K1 KCNQ1, FluxOR thallium flux fluorescence; active compounds read high; Potassium voltage-gated channel subfamily KQT member 1 (Homo sapiens), P51787; AID 2642, 2010; B-score at 10 µM;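 active means compounds whose thallium flux B-score, printed positive for inhibition, exceeds three library SD while starting fluorescence stays within three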;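 further: channel opened by potassium depolarization with thallium stimulus after 20 min compound exposure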
# KCNK3 inh: human KCNK3 channel inhibitors, primary screen, CHO cells, FluxOR thallium flux, B-score | FluxOR fluorescence; active compounds read low | B-score at 10 µM | actives 0.84% (n = 340,000) | AID 602410, 2012;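 active means B-score under library mean minus 4 SD, starting fluorescence ratio at most library mean plus 5 SD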;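 further: more negative B-score means stronger inhibition of thallium flux through KCNK3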
# Numbers without * were called inactive; i = inactive; . = no result shown.
SMILES,Kir21 inh,KCNQ1 act,KCNK9 block,hERG protect,KCNQ1 block,KCNK3 inh
CSc1nc(N)nc(SCC(=O)C23CC4CC(CC(C4)C2)C3)c1C#N,-0.03,i,-7.45*,-16.1,i,i
Oc1c(N=NC(=S)Nc2ccccc2F)c2ccccc2n1Cc1ccccc1F,-0.1,23*,i,28.9*,i,i
COc1ccccc1C(=O)OCC(=O)Nc1cccc(S(=O)(=O)N2CCCC2)c1,.,.,.,.,.,i
CC(=O)c1cccc(NC(=O)c2cc(S(=O)(=O)N3CCOCC3)cs2)c1,1.63,i,i,-7.3,i,i
COc1ccc2nc(/N=C/c3c(C)[nH]n(-c4ccc(C)cc4)c3=O)sc2c1,1.05,39*,i,10.2*,i,i
CCC(=O)N(Cc1c(C)nn(-c2ccccc2)c1Cl)c1ccc(Cl)cc1,-6.53,i,i,-12.7,6*,i
O=S(=O)(c1ccc(Cl)cc1)N1CCN=C1SCc1cccnc1,2.64,i,i,-9.9,i,i
OCCNCc1cccc(OCc2ccc(Cl)cc2)c1,-8.71*,i,i,-12.5,i,i
O=C(O)c1cccc(NC(=O)C23CC4CC(C2)CC(n2cnc(Cl)n2)(C4)C3)c1,0.93,i,i,-9.1,i,i
COc1ccc(/C=C/C(=O)OCC(=O)NC2CC2)c(OC)c1,.,.,.,.,.,i
COc1ccc(C)cc1-n1c(=O)c2ccccc2c2ccccc2c1=O,0.14,i,-8.03*,-13.4,i,i
CCOc1ccc(OCCOCCN2CCc3ccccc3C2)cc1,-4.21*,i,i,-8.6,i,i
Cc1cccn(Cc2c(F)cccc2Cl)c1=O,-2.79,i,i,-3.9,i,i
COCC1CCCC1OS(N)(=O)=O (configuration not stated),1.57,i,i,-2.8,i,i
COc1ccc(C2CC(=O)C=C(NC3CCCC3)C2)cc1 (configuration not stated),-0.95,i,i,-8.7,i,i
Oc1ccc(CN2CCc3ccccc3C2)c2cccnc12,-10.3*,i,i,-4.9,i,i
CCc1ccc(-c2nc(CS(=O)CC(=O)NCCCN3CCC(C)CC3)c(C)o2)cc1 (configuration not stated),0.27,i,i,-8.9,i,i
O=C(NC(=S)Nc1ccccc1)c1ccc(Br)o1,-0.88,13*,i,3.5,i,i
Cc1ccc(C(=O)C[n+]2cc(-c3ccc(C)cc3)n3c2CCCCC3)cc1,-2.54,i,i,-23.8,14*,i
Oc1ccc(/C=N/Nc2nc(N3CCCCCC3)nc(N3CCCCCC3)n2)c(O)c1,0.67,i,i,-15.0,i,i
COc1cccc(OCc2nnc(SCC(=O)OC3CCCCC3)n2C)c1,-4.83*,i,i,-12.6,i,i
C=CCc1cc(OC)ccc1OCCOCCN1CCc2ccccc2C1,-11.8*,i,i,-15.5,i,i
CN(CCCCCCN(C)Cc1ccccc1O)Cc1ccccc1O,-5.15*,i,i,-4.6,i,i
O=C(Nc1nc(-c2cccnc2)cs1)c1ccccc1Cl,0.19,i,i,40.7*,i,i
CC(C)(C)C(=O)c1no[n+]([O-])c1/C(=N/O)C(C)(C)C,-1.29,i,i,-10.2,6*,i
SMILES,Kir21 inh,KCNQ1 act,KCNK9 block,hERG protect,KCNQ1 block,KCNK3 inh
CC(=O)OCCNc1cc(N2CCN(C)CC2)c2noc3c2c1C(=O)c1ccccc1-3,.,.,.,.,.,i
CCOc1ccc(NC(=O)CSc2nnnn2-c2ccc(C(N)=O)cc2)cc1,-0.83,i,i,-9.4,i,i
COc1ccc(CCNCC(O)COc2cccc(Br)c2)cc1 (configuration not stated),-8.74*,i,i,-9.9,i,i
S=c1[nH]nc(SCc2ccccc2)c2[nH]cnc12,.,.,.,.,.,i
COc1ccc(S(=O)(=O)NCC(=O)N(CC(=O)NCc2ccco2)Cc2ccc(F)cc2)cc1,3.8,i,i,-6.1,i,i
Cc1ccc(O)c(C(=O)CC(=O)c2ccccc2Cl)c1,1.73,13*,i,45.4*,i,i
COc1ccc(CCN(C)C2CCCN(C(=O)CCC(F)(F)F)C2)cc1OC (configuration not stated),-1.55,i,i,-7.1,i,i
CCCCNC(=O)c1sc(=S)n2c1[nH]c(=O)c1ccc(C(=O)NCCc3ccc(OC)c(OC)c3)cc12,-2.38,i,i,-20.1,i,-10.3*
C[C@@H](C(O)c1ccccc1)N(C)C(=O)CCc1ccccc1 (some centres not stated),-1.37,i,i,-3.3,i,i
FC(F)(F)c1cccc(OCC2CNC(=S)O2)c1 (configuration not stated),-0.68,i,i,-12.4,i,i
CCOc1cc(/C=N/NC(=O)c2cc(-c3cccc(OC)c3)nc3ccccc23)ccc1O,0.15,i,i,-11.7,i,i
CC(C)c1ccc(C2C3CSCC=C3C(C#N)=C(N)C2(C#N)C#N)cc1 (configuration not stated),0.33,i,i,-20.5,12*,.
CN1CCN(C(CNC(=O)Nc2ccc(Cl)cc2)c2ccc(F)cc2)CC1 (configuration not stated),-0.96,i,i,-11.4,6*,i
C#CCn1c(=NC(=O)CSC(C)=O)sc2cc(F)ccc21,-0.79,i,-7.81*,0.1,i,i
COc1ccc(-c2cc(C(=O)N3CCN(c4ncccn4)CC3)c3ccccc3n2)cc1OC,.,.,.,.,.,i
COc1ccc(C(=O)c2cnc3cc4c(cc3c2C)OCO4)cc1,-1.4,i,-6.95*,-8.7,i,i
O=C(COC(=O)c1ccccc1)NCc1ccco1,0.77,i,i,-2.6,i,i
